High-throughput results from PubChem BioAssay.
PRMT1 inh: blocks human protein arginine methyltransferase 1; recombinant PRMT1, activity-based probe fluorescence polarization; 1.3% of 370,000 active; inhibition, % at 2.79 µM; AID 652257;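 active = inhibition above about 21% made by adding two undisclosed values, limit read from the data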
HTRA1 inh: inhibitors of human serine peptidase HTRA1. 0.5% of 340,000 active. AID 504803. recombinant HTRA1, FP-rhodamine activity-based probe, fluorescence polarization. inhibition, % at 5.96 µM; in the data active = inhibition above about 36%;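 also: 0% = enzyme with DMSO and 100% = wells lacking enzyme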
ATG4B inh: inhibitors of human ATG4B cysteine protease | inhibition, % at 8.33 µM | Q9Y4P1 | ATG4B cleavage of LC3-PLA2, NBD-HPC fluorescence, 1 h | 0.51% of 340,000 active | AID 504462; in the data active = inhibition above about 40%
TCR CD3 inh: human TCR-CD3 binding inhibition | TAMRA-labeled TCR probe fluorescence, biochemical | inhibition, % at 9.4 µM | 0.37% of 360,000 active | AID 651800; in the data active = inhibition above about 19%;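 also: recombinant mutant TCR 2C K166C tagged with TAMRA read by polarization; 0% = receptor in buffer alone and 100% = receptor with positive control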
SIAE primary: blocks human sialic acid acetylesterase; Q9HAT2; SIAE FP-Rh probe binding, fluorescence polarization; inhibition, % at 9.66 µM; 0.69% of 370,000 active;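 active = inhibition above a cutoff: mean of compounds within the control limits plus 3 SD of those, cut at about 17% in these data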;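 also: 0% = plate median of compound wells and 100% = probe without SIAE protein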
Target sequence (Q9HAT2 whole entry, looked up): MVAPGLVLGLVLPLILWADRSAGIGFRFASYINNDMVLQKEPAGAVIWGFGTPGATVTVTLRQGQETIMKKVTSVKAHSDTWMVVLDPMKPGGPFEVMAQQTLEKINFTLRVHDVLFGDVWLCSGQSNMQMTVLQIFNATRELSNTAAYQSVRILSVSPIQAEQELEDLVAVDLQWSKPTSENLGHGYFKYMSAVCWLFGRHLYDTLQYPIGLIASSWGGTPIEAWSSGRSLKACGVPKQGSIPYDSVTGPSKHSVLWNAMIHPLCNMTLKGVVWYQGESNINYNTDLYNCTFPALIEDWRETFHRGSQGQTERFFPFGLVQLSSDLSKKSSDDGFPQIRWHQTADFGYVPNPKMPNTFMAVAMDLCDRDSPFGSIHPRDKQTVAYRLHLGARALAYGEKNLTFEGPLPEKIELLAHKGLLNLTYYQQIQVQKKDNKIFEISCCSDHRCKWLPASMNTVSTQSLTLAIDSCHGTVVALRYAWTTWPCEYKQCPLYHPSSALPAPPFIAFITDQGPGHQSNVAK
mABHD4 FP: ABHD4 (mouse) inhibition, primary FP screen | Q8VD66 | purified mABHD4, FP-Rh probe fluorescence polarization | inhibition, % at 8.92 µM | 0.54% of 370,000 active | AID 720543;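 active = inhibition exceeding the mean over every tested compound plus 3 SD, cut at about 30% in these data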;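 also: 0% = plate median of compound wells and 100% = S159A mutant with DMSO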
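Assay system: mouse ABHD4 enzyme, wild type / Also added: fluorescent activity-based probe FP-Rh / Doses: single nominal dose of 8.92 µM, 0.89% DMSO final / Timing: 45 min compound pre-incubation plus 60 min probe step, 25 °C / Signal: FP readout, ex 525 nm / em 598 nm / Control set: S159A mutant/DMSO as 100%, compound-well median as 0%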
PRMT1 confirm: confirmation of human PRMT1 inhibitors | 42% of 3,300 active | AID 687036 | recombinant His-PRMT1, activity-based probe fluorescence polarization | inhibition, % at 2.79 µM | shares compounds with PRMT1 inh;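 active = mean inhibition across replicates above the hit cutoff derived for the earlier primary screen, cut at about 22% in these data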
* hit, by the source's call; nt = no result shown. Most compounds without a hit are left out; they make up all but 2.9% or so of the library.

SMILES	PRMT1 inh	HTRA1 inh	ATG4B inh	TCR CD3 inh	SIAE primary	mABHD4 FP	PRMT1 confirm
Cc1cc(OC(C)CCN2CCC(C(O)(c3ccccc3)c3ccccc3)CC2)ccc1Br (configuration not stated)	-3.2	nt	nt	nt	1.6	22.0	nt
Cc1cc(N2CCN(CCO)CC2)n2nc(C)nc2n1	-4.4	nt	nt	nt	1.1	-0.1	nt
COc1ccc(C(=S)N2CCN(C)CC2)cc1	29.9*	-5.3	-13.6	1.9	-0.9	-0.3	8.3
O=[N+]([O-])c1ccc(S(=O)(=O)N2CCSC2c2ccco2)cc1 (configuration not stated)	46.0*	2.9	6.3	-1.6	6.1	6.0	33.5*
O=C(O)c1cccc(S(=O)(=O)NCC(=O)N2CCN(c3ccccn3)CC2)c1	2.1	nt	nt	nt	-0.1	11.2	nt
C/C(=N\N=C(/N)SC1CC(=O)N(c2ccccc2)C1=O)c1cccs1 (configuration not stated)	0.1	-9.9	-1.4	6.2	-3.3	-11.4	nt
Cc1ccc(/C=C/C(=O)Nc2nn[nH]n2)o1	35.5*	-1.6	-7.7	9.3	10.0	0.7	54.7*
Cc1ccc(-c2c[n+](Cc3ccc(Cl)cc3)c3n2CCC3)cc1	0.3	-4.6	-5.2	9.1	-0.9	-1.0	nt
C/C(=N/NC(=O)CSc1nnc(-c2ccccc2)n1-c1ccc(Cl)cc1)c1cccc(O)c1	3.3	nt	nt	nt	-3.9	-1.9	nt
NC(CSS(=O)(=O)O)=NCCC12CC3CC(CC(O)(C3)C1)C2	40.9*	3.9	9.6	4.5	-2.8	3.3	43.6*
COc1ccc(NC(=O)NNC(=O)CCn2nc(C)c([N+](=O)[O-])c2C)cc1OC	-1.3	nt	nt	nt	2.7	3.8	nt
O=C1CC(N2CCC(c3nc4ccccc4o3)CC2)C(=O)N1Cc1cccs1 (configuration not stated)	46.9*	-38.4	9.1	0.2	-2.6	5.7	1.6
COc1cc(S(=O)(=O)NCCN2CCOCC2)ccc1-n1cnnn1	-1.1	-3.3	-0.4	-6.9	-0.8	10.8	nt
Cc1ccc(-c2nnc(SCC(=O)Nc3ccc(Oc4ccccc4)cc3)n2-c2ccc(Cl)cc2)cc1	-0.9	nt	nt	nt	1.1	5.6	nt
O=C(NC(=S)NC1CCSC1=O)c1ccccc1 (configuration not stated)	30.1*	-5.2	-5.5	3.1	3.9	0.3	8.8
COc1ccc(-n2ccnc(SCC(=O)NCc3ccccc3Cl)c2=O)cc1	88.2*	3.8	5.1	-5.1	9.3	8.3	13.9
CC(=O)N1N=C(c2cccc(NS(C)(=O)=O)c2)CC1c1cccs1 (configuration not stated)	0.6	1.5	-2.4	-0.8	-4.0	11.5	nt
COc1ccc(C2=NN(C(=O)COC(=O)c3ccc(S(C)(=O)=O)c([N+](=O)[O-])c3)C(c3ccco3)C2)cc1 (configuration not stated)	40.7*	-22.4	2.2	-5.5	1.5	20.3	-0.2
CCN(CC)S(=O)(=O)c1ccc(C(=O)OCCN2C(=O)c3cccc4c(N5CCOCC5)ccc(c34)C2=O)cc1	0.6	3.0	-19.6	7.4	0.1	3.9	nt
O=C(CSC1=NCCS1)Nc1ccc(S(=O)(=O)NC2CCCCC2)cc1	29.3*	-14.8	-6.7	2.8	0.8	-12.2	26.1*
COc1ccc(C(=O)Oc2ccc(C(=S)N3CCOCC3)cc2)cc1	57.2*	-8.3	2.3	7.8	-10.5	-5.6	2.0
N#Cc1ccc(-c2ccccc2)nc1SCC(=O)c1cc2ccccc2oc1=O	34.5*	-45.4	-0.7	-4.8	-25.9	-18.5	8.0
Cc1cc(/C=C2\Sc3ccccc3N2C)cc(C)[n+]1CC1CCCO1 (configuration not stated)	100.3*	nt	1.9	-6.3	-0.9	-7.1	-1.4
O=C(CCC(=O)OCC(F)(F)C(F)F)Nc1ccc(F)cc1F	-2.6	-0.8	-8.8	3.5	0.4	-1.0	nt
Cc1ccc(NC(=O)CSCc2ccco2)cc1	6.4	-1.9	-8.9	-2.9	-4.9	3.2	nt
SMILES	PRMT1 inh	HTRA1 inh	ATG4B inh	TCR CD3 inh	SIAE primary	mABHD4 FP	PRMT1 confirm
O=C(O)COCc1nc2ccccc2s1	53.5*	-0.3	-8.8	10.9	-3.8	12.0	8.5
CN1CCN(NC(=O)CN2C(=O)/C(=C/c3ccccc3Cl)SC2=S)CC1	16.3	-17.6	0.9	-27.3	-11.7	-7.0	nt
O=[N+]([O-])c1cccc(/C=N/n2cnnc2)c1O	-1.4	0.5	3.8	0.1	1.7	2.5	nt
CC(C)c1c(C#N)c(N)nc(SCC(=O)c2cc3ccccc3oc2=O)c1C#N	-0.1	-4.9	11.7	3.0	-3.4	-3.9	nt
COc1ccc(Cc2c(-c3ccco3)nc3ccc(Br)cn23)c(C)c1	30.9*	nt	nt	6.5	-3.9	14.4	20.0
O=C(O)Cc1cn(Cc2cccc(Cl)c2)c2ccccc12	-0.1	-5.3	1.1	-2.0	-2.9	1.5	nt
Cc1ccc(Cc2c(-c3ccc(C)cc3)nc3ccc(Br)cn23)cc1	-0.1	-40.9	nt	4.3	-4.5	0.1	nt
O=C(c1cncnc1)N1CCC(n2nnc3ncccc32)CC1	-3.9	nt	nt	nt	1.1	-1.4	nt
COC(=O)C[C@@H]1CC[C@H]2[C@@H](COc3ccc(NC(=O)Nc4cccc(F)c4)cc3C(=O)N2C)O1	2.2	nt	nt	nt	-1.1	3.5	nt
CCCn1c(SCC(=O)N2CC(=O)Nc3ccccc32)nc2ccccc21	37.2*	0.9	-11.6	-7.3	0.8	-16.8	24.1*
COc1ccc(C2CC(=O)Oc3cc(O)ccc32)cc1 (configuration not stated)	1.3	5.2	-6.1	4.8	1.7	-3.9	nt
CCN1CCN(C(=S)c2ccc(Cl)c(Cl)c2)CC1	63.5*	-6.3	-10.5	-3.2	1.9	-2.5	48.6*
O=C(CC(=O)c1ccccc1)Nc1cccc([N+](=O)[O-])c1	2.7	-3.9	nt	14.8	-55.8	-4.5	nt
CC(C)NC(=O)c1cc(-c2ccco2)nn1-c1ccc(Cl)cc1	30.5*	-0.8	0.2	-12.6	-4.9	-5.8	20.3
O=C(CSC1=NCCS1)Nc1ccc(S(=O)(=O)N2CCCCCC2)cc1	38.1*	-19.4	-17.4	5.4	-32.6	-15.5	51.5*
COc1ccc(N2C(=O)CC(n3c(CCCCO)nc4ccccc43)C2=O)cc1 (configuration not stated)	25.1*	4.8	-1.5	-3.4	3.8	-3.6	18.7
C=CCN1[C@H](C)COc2cc(N3CCSCC3)ccc2S1(=O)=O	-5.0	nt	nt	nt	1.3	-4.5	nt
NNC(=S)NCc1ccccc1	-1.5	3.2	-3.2	-8.5	-4.1	1.8	nt
O=c1oc2ccccc2nc1/C=C(\O)c1ccccc1	18.1	nt	3.2	3.7	-2.9	23.5	nt
COC(=O)C1=C(C)NC(C)=C(C(=O)OCC(C)C)C1c1ccccc1[N+](=O)[O-] (configuration not stated)	25.2*	6.4	-7.4	3.4	5.6	18.1	17.9
Cc1cc(C)cc(C(=O)OCCCN(C)C2CN(Cc3cn(Cc4cccc(F)c4)nn3)S(=O)(=O)C2)c1 (configuration not stated)	-3.3	nt	nt	nt	3.1	-8.3	nt
